Converted amounts (≈) assume the structure as drawn. The source made the active and inactive calls. The calls are words filed in the database; no cut-off is given here.
Columns and labels:
HCT-116 [1] = assay: Antiproliferative activity against human HCT116 cells by BrdU incorporation assay; type: functional, cell-based
Procedure, shortened: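 HCT116 proliferation measured as BrdU incorporation; EC50 reported.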

Aurora kinase B = Aurora kinase B (Homo sapiens, UniProt Q96GD4); assay: Inhibition of Aurora B after 60 mins
[2] = Aqueous solubility at pH 4; type: physicochemical
Procedure, shortened: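 Kinetic solubility at pH 4.0, reported as a range from low to high solubility; values of 1000 µM or higher are reported as >1000 µM.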

Aurora kinase A = target: T1, Aurora kinase A (Homo sapiens, UniProt O14965); assay: Inhibition of Aurora A after 60 mins
T1 sequence (O14965 whole entry): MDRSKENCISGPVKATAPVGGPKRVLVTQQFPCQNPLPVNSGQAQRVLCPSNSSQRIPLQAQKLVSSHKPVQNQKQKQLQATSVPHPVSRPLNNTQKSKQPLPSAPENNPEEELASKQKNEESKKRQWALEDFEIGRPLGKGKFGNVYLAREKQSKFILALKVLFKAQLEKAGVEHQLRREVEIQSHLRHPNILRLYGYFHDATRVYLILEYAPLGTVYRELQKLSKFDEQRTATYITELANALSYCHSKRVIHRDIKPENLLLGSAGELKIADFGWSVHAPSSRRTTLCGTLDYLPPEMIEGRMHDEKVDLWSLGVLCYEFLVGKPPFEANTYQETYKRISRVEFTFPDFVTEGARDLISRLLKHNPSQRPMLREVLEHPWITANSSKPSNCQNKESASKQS

HCT-116 [3] = assay: Cell cycle arrest in human HCT116 cells assessed as accumulation of 4N DNA by FACS analysis; type: functional, cell-based
Procedure, shortened: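 HCT116 cells exposed to 16, 63, 250 and 1000 nM of compound, then cell-cycle profile read by FACS. EC50 is reported as the concentration range at which ≥50% of cells have 4 N or higher DNA content.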

[4] = Half life in mouse at 5 mg/kg, iv; type: ADME, organism-based; design: dose 5 mg/kg, route intravenous; details: in vivo
HCT-116 [5] = assay: Cell cycle arrest in human HCT116 cells assessed as accumulation of cells at G2 phase; type: functional, cell-based
[6] = Clearance in mouse at 5 mg/kg, iv; type: ADME, organism-based; design: dose 5 mg/kg, route intravenous; details: in vivo

Sequence of Aurora kinase B (Q96GD4 whole entry): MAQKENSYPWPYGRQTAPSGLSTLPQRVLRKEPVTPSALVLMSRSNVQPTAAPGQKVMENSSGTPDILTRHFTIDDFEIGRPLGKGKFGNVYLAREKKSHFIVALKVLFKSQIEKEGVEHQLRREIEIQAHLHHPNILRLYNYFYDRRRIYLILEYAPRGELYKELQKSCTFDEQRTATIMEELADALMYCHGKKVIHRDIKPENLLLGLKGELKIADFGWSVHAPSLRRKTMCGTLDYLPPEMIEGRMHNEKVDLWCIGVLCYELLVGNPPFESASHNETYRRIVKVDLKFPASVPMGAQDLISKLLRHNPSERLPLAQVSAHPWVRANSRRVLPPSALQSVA

| Compound | EC50 (HCT-116 [1]) [nM] | IC50 (Aurora kinase B) [nM] | solubility [2] [µM] | IC50 (Aurora kinase A) [nM] | EC50 (HCT-116 [3]) [nM] | half-life [4] [h] | Activity (HCT-116 [5]) | clearance [6] [mL/min/kg] |
| --- | --- | --- | --- | --- | --- | --- | --- | --- |
| c1cc(CNc2ncnc3ccsc23)cc(Nc2nc3ccccc3[nH]2)c1 | 8500 | 580 |  |  |  |  |  |  |
| Clc1cnc2nc(Nc3ccc(CCNc4ncnc5ccsc45)cc3)[nH]c2c1 | 17 | 10 | 100 (≈ 42.2 µg/mL) | 20 | 16 |  |  |  |
| O=C(Nc1cccc(C(F)(F)F)c1)Nc1ncc(CCNc2ncnc3ccsc23)s1 |  |  | 50 (≈ 23.2 µg/mL) |  | < 16 |  |  |  |
| O=C(Nc1ccccc1)Nc1ncc(CCNc2ncnc3ccsc23)s1 |  |  | 100 (≈ 39.7 µg/mL) |  | 16 |  |  |  |
| c1ccc2[nH]c(Nc3ccc(CNc4ncnc5ccsc45)cc3)nc2c1 |  | > 10000 |  |  |  |  |  |  |
| c1ccc2sc(Nc3ccc(CCNc4ncnc5ccsc45)cc3)nc2c1 |  | 2500 | 100 (≈ 40.4 µg/mL) |  |  |  |  |  |
| FC(F)(F)c1ccc2[nH]c(Nc3ccc(CCNc4ncnc5ccsc45)cc3)nc2c1 | 5 | 6 | 750 (≈ 341 µg/mL) | 40 | 16 | 0.61 | Active | 85 |
| FC(F)(F)c1ccc2nc(Nc3ncc(CCNc4ncnc5ccsc45)s3)[nH]c2c1 | 1900 | 620 | 100 (≈ 46.1 µg/mL) | 490 |  |  |  |  |
| Cn1c(Nc2ccc(CCNc3ncnc4ccsc34)cc2)nc2ccccc21 |  | 280 | > 1000 |  |  |  |  |  |
| c1ccc2[nH]c(Nc3ccc(CCNc4ncnc5ccsc45)cc3)nc2c1 | 41 | 10 | > 1000 | 28 |  |  |  |  |
| FC(F)(F)c1cnc2nc(Nc3ccc(CCNc4ncnc5ccsc45)cc3)[nH]c2c1 | < 1 | 5 | 100 (≈ 45.5 µg/mL) | 17 | < 16 | 1.5 |  |  |
| CS(=O)(=O)O.O=C(Nc1cccc(Cl)c1)Nc1ncc(CCNc2ncnc3ccsc23)s1 [SNS-314 MESYLATE] |  |  | 50 |  | < 16 | 1.4 |  | 48 |
| c1ccc2oc(Nc3ccc(CCNc4ncnc5ccsc45)cc3)nc2c1 | 400 | 120 | 200 (≈ 77.5 µg/mL) |  |  |  |  |  |
| c1ccc(-c2c[nH]c(Nc3ccc(CCNc4ncnc5ccsc45)cc3)n2)cc1 |  | > 10000 | > 1000 |  |  |  |  |  |
| FC(F)(F)c1ccc2[nH]c(Nc3ccc(CCNc4ncnc5ccsc45)cn3)nc2c1 |  | 600 | > 1000 |  |  |  |  |  |
| FC(F)(F)c1cccc(Nc2nc3ccc(CCNc4ncnc5ccsc45)cc3[nH]2)c1 |  | 1400 |  |  |  |  |  |  |
| c1ccc2[nH]c(Nc3ncc(CCNc4ncnc5ccsc45)s3)nc2c1 |  | 420 | 400 (≈ 157 µg/mL) | 1400 |  |  |  |  |
| FC(F)(F)c1ccc2nc(Nc3ccc(CCNc4ncnc5ccsc45)nc3)[nH]c2c1 | 161 | 63 | 400 (≈ 182 µg/mL) |  | 63 |  |  |  |
| c1cc(CCNc2ncnc3ccsc23)cc(Nc2nc3ccccc3[nH]2)c1 |  | 1400 |  |  |  |  |  |  |
| c1cnc2nc(Nc3ccc(CCNc4ncnc5ccsc45)cc3)[nH]c2c1 | 270 | 83 | > 1000 |  |  |  |  |  |
| Clc1ccc2[nH]c(Nc3ccc(CCNc4ncnc5ccsc45)cc3)nc2c1 | 9 | 8 | > 1000 | 28 | 16 | 0.45 | Active | 39 |
| Cc1nc(Nc2ccc(CCNc3ncnc4ccsc34)cc2)[nH]c1C |  | 5600 | > 1000 |  |  |  |  |  |
| Fc1cc(CCNc2ncnc3ccsc23)ccc1Nc1nc2cc(C(F)(F)F)ccc2[nH]1 | 80 | 21 | 750 (≈ 354 µg/mL) | 64 | 63 |  |  |  |
| c1cc2nc(Nc3ccc(CCNc4ncnc5ccsc45)cc3)[nH]c2cn1 |  | 140 | > 1000 |  |  |  |  |  |

Source: ChEMBL document CHEMBL1154201, “2-Aminobenzimidazoles as potent Aurora kinase inhibitors” (Bioorg Med Chem Lett, 2009)
